According to ChEMBL document CHEMBL3525900, “Pharmacokinetics, distribution, and metabolism of [14C]sunitinib in rats, monkeys, and humans” (Drug Metab Dispos, 2012):

Key:
Rattus norvegicus [1] = test: AUC (0 to infinity) as total radioactivity in female Sprague-Dawley rat plasma at 5 mg/kg, iv administered as single dose by LC/MS/MS analysis; format: ADME, organism-based; parameters: dose 5 mg/kg, dosed compound name [14C]Sunitinib, route intravenous, time infinity; conditions: in vivo
In short: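 Single dose of [14C]sunitinib L-malate as free base, 50 µCi/kg. IV dose was 5 mg/kg by tail vein in 5 females. Oral dose was 15 mg/kg by gavage in 3 females and 3 males. Total radioactivity was by scintillation counting. […] Cmax was read from raw data, t½ by log-linear regression, AUC by linear trapezoidal rule.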

[2] = Drug concentration in male albino rat thyroid gland assessed as radioactivity per gram of tissue at 20 mg/kg administered as single dose via gastric gavage measured after 72 hrs by autoradiographic analysis; format: ADME, organism-based; parameters: dose 20 mg/kg, dosed compound name [14C]Sunitinib; conditions: in vivo, po
[3] = Drug recovery in urine of human at 50 mg, po administered as single dose during 0 to 504 hrs by liquid scintillation counting; format: ADME, organism-based; parameters: dosed compound name [14C]Sunitinib; conditions: in vivo
[4] = Drug recovery in feces of human at 50 mg, po administered as single dose during 0 to 504 hrs by liquid scintillation counting; format: ADME, organism-based; parameters: dosed compound name [14C]Sunitinib; conditions: in vivo
[5] = Drug recovery in feces of female Sprague-Dawley rat at 5 mg/kg, iv administered as single dose during 0 to 72 hrs by liquid scintillation counting; format: ADME, organism-based; parameters: dose 5 mg/kg, dosed compound name [14C]Sunitinib, route intravenous; conditions: in vivo
Rattus norvegicus [6] = test: Drug recovery in cage residue of female Sprague-Dawley rat at 5 mg/kg, iv administered as single dose during 0 to 72 hrs by liquid scintillation counting; format: ADME, organism-based; parameters: dose 5 mg/kg, dosed compound name [14C]Sunitinib, route intravenous; conditions: in vivo
[7] = Drug recovery in feces of female cynomolgus monkey at 6 mg/kg, po administered as single dose during 0 to 336 hrs by liquid scintillation counting; format: ADME, organism-based, Macaca fascicularis; parameters: dose 6 mg/kg, dosed compound name [14C]Sunitinib, route oral; conditions: in vivo
[8] = Drug concentration in male Lister Hooded pigmented rat skeletal muscle assessed as radioactivity per gram of tissue at 20 mg/kg administered as single dose via gastric gavage measured after 24 hrs by autoradiographic analysis; format: ADME, organism-based; parameters: dose 20 mg/kg, dosed compound name [14C]Sunitinib; conditions: in vivo, po
Blood = test: Drug concentration in male albino rat blood assessed as radioactivity per gram of tissue at 20 mg/kg administered as single dose via gastric gavage measured after 6 hrs by autoradiographic analysis; format: ADME, organism-based; parameters: dose 20 mg/kg, dosed compound name [14C]Sunitinib; conditions: in vivo, po
Liver [9] = test: Drug concentration in male albino rat liver assessed as radioactivity per gram of tissue at 20 mg/kg administered as single dose via gastric gavage measured after 6 hrs by autoradiographic analysis; format: ADME, organism-based; parameters: dose 20 mg/kg, dosed compound name [14C]Sunitinib; conditions: in vivo, po
Lung = test: Drug concentration in male albino rat lung assessed as radioactivity per gram of tissue at 20 mg/kg administered as single dose via gastric gavage measured after 3 hrs by autoradiographic analysis; format: ADME, organism-based; parameters: dose 20 mg/kg, dosed compound name [14C]Sunitinib; conditions: in vivo, po
Pancreas = test: Drug concentration in male albino rat pancreas assessed as radioactivity per gram of tissue at 20 mg/kg administered as single dose via gastric gavage measured after 3 hrs by autoradiographic analysis; format: ADME, organism-based; parameters: dose 20 mg/kg, dosed compound name [14C]Sunitinib; conditions: in vivo, po
[10] = Drug concentration in female albino rat skeletal muscle assessed as radioactivity per gram of tissue at 20 mg/kg administered as single dose via gastric gavage measured after 6 hrs by autoradiographic analysis; format: ADME, organism-based; parameters: dose 20 mg/kg, dosed compound name [14C]Sunitinib; conditions: in vivo, po
Spinal cord = test: Drug concentration in female albino rat spinal cord assessed as radioactivity per gram of tissue at 20 mg/kg administered as single dose via gastric gavage measured after 6 hrs by autoradiographic analysis; format: ADME, organism-based; parameters: dose 20 mg/kg, dosed compound name [14C]Sunitinib; conditions: in vivo, po
[11] = Drug concentration in female albino rat uveal tract assessed as radioactivity per gram of tissue at 20 mg/kg administered as single dose via gastric gavage measured after 6 hrs by autoradiographic analysis; format: ADME, organism-based; parameters: dose 20 mg/kg, dosed compound name [14C]Sunitinib; conditions: in vivo, po
Zone of skin [12] = test: Drug concentration in male Lister Hooded pigmented rat abdomen skin assessed as radioactivity per gram of tissue at 20 mg/kg administered as single dose via gastric gavage measured after 168 hrs by autoradiographic analysis; format: ADME, organism-based; parameters: dose 20 mg/kg, dosed compound name [14C]Sunitinib; conditions: in vivo, po
[13] = Drug concentration in female albino rat eye assessed as radioactivity per gram of tissue at 20 mg/kg administered as single dose via gastric gavage measured after 6 hrs by autoradiographic analysis; format: ADME, organism-based; parameters: dose 20 mg/kg, dosed compound name [14C]Sunitinib; conditions: in vivo, po
In short: (§1)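 Sprague Dawley albino rats, ca 7-8 weeks old, dosed once by gastric gavage with [14C]sunitinib L-malate (15 mg freebase/kg, 100 µCi/kg). One male and one female killed by CO2 at 3, 6, 24, 72 and 168 h. Carcasses frozen in solid CO2/hexane, embedded and cut into 30 µm sagittal sections, then freeze-dried. Radioactivity quantified by whole-body autoradiography against standards by regression, background subtracted.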

[14] = Drug concentration in male albino rat bladder assessed as radioactivity per gram of tissue at 20 mg/kg administered as single dose via gastric gavage measured after 3 hrs by autoradiographic analysis; format: ADME, organism-based, Urinary bladder; parameters: dose 20 mg/kg, dosed compound name [14C]Sunitinib; conditions: in vivo, po
Small intestine [15] = test: Drug concentration in male Lister Hooded pigmented rat small intestine assessed as radioactivity per gram of tissue at 20 mg/kg administered as single dose via gastric gavage measured after 72 hrs by autoradiographic analysis; format: ADME, organism-based; parameters: dose 20 mg/kg, dosed compound name [14C]Sunitinib; conditions: in vivo, po
Adrenal = test: Drug concentration in male Lister Hooded pigmented rat adrenal assessed as radioactivity per gram of tissue at 20 mg/kg administered as single dose via gastric gavage measured after 168 hrs by autoradiographic analysis; format: ADME, organism-based; parameters: dose 20 mg/kg, dosed compound name [14C]Sunitinib; conditions: in vivo, po
Kidney [16] = test: Drug concentration in female albino rat kidney assessed as radioactivity per gram of tissue at 20 mg/kg administered as single dose via gastric gavage measured after 168 hrs by autoradiographic analysis; format: ADME, organism-based; parameters: dose 20 mg/kg, dosed compound name [14C]Sunitinib; conditions: in vivo, po; in short: as §1
Zone of skin [17] = test: Drug concentration in male albino rat abdomen skin assessed as radioactivity per gram of tissue at 20 mg/kg administered as single dose via gastric gavage measured after 24 hrs by autoradiographic analysis; format: ADME, organism-based; parameters: dose 20 mg/kg, dosed compound name [14C]Sunitinib; conditions: in vivo, po
Small intestine [18] = test: Drug concentration in male albino rat small intestine assessed as radioactivity per gram of tissue at 20 mg/kg administered as single dose via gastric gavage measured after 24 hrs by autoradiographic analysis; format: ADME, organism-based; parameters: dose 20 mg/kg, dosed compound name [14C]Sunitinib; conditions: in vivo, po
Liver [19] = test: Drug concentration in male albino rat liver assessed as radioactivity per gram of tissue at 20 mg/kg administered as single dose via gastric gavage measured after 72 hrs by autoradiographic analysis; format: ADME, organism-based; parameters: dose 20 mg/kg, dosed compound name [14C]Sunitinib; conditions: in vivo, po
[20] = Drug concentration in female albino rat salivary gland assessed as radioactivity per gram of tissue at 20 mg/kg administered as single dose via gastric gavage measured after 24 hrs by autoradiographic analysis; format: ADME, organism-based; parameters: dose 20 mg/kg, dosed compound name [14C]Sunitinib; conditions: in vivo, po; in short: as §1
Spleen = test: Drug concentration in male albino rat spleen assessed as radioactivity per gram of tissue at 20 mg/kg administered as single dose via gastric gavage measured after 6 hrs by autoradiographic analysis; format: ADME, organism-based; parameters: dose 20 mg/kg, dosed compound name [14C]Sunitinib; conditions: in vivo, po
Brain = test: Drug concentration in female albino rat brain assessed as radioactivity per gram of tissue at 20 mg/kg administered as single dose via gastric gavage measured after 24 hrs by autoradiographic analysis; format: ADME, organism-based; parameters: dose 20 mg/kg, dosed compound name [14C]Sunitinib; conditions: in vivo, po
In short: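 Sprague Dawley (albino) rats, ca 7-8 weeks old, received a single gastric-gavage dose of [14C]sunitinib L-malate at 20 mg/kg (15 mg freebase/kg, 100 µCi/kg). One animal per sex killed by CO2 at 3, 6, 24, 72 and 168 h, then frozen in CO2/hexane. 30 µm sagittal sections were cut and freeze-dried. Radioactivity per gram quantified by whole-body autoradiography using regression against standards. LOQ 0.04–0.06 µg freebase equiv/g.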

Kidney [21] = test: Drug concentration in female albino rat kidney assessed as radioactivity per gram of tissue at 20 mg/kg administered as single dose via gastric gavage measured after 24 hrs by autoradiographic analysis; format: ADME, organism-based; parameters: dose 20 mg/kg, dosed compound name [14C]Sunitinib; conditions: in vivo, po; in short: as §1
[22] = Drug concentration in female Lister Hooded pigmented rat uveal tract assessed as radioactivity per gram of tissue at 20 mg/kg administered as single dose via gastric gavage measured after 24 hrs by autoradiographic analysis; format: ADME, organism-based; parameters: dose 20 mg/kg, dosed compound name [14C]Sunitinib; conditions: in vivo, po
In short: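 Lister Hooded (pigmented) rats, ca 7-8 weeks old, acclimated 7 days, given [14C]sunitinib L-malate by gastric gavage at 20 mg/kg (15 mg freebase/kg, 100 µCi/kg). One male and one female killed by CO2 at 24, 72, 168 and 336 h. Carcasses frozen in solid CO2/hexane and embedded in frozen cellulose. 30 µm sagittal cryosections were freeze-dried. Tissue radioactivity measured by quantitative whole-body autoradiography against calibration standards, with background subtracted.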

## CCN(CC)CCNC(=O)c1c(C)[nH]c(/[14CH]=C2\C(=O)Nc3ccc(F)cc32)c1C.O=C(O)C[C@H](O)C(=O)O
Rattus norvegicus [1]
  AUC: 17427 ng.Eq.hr/ml
[2]
  Radiolabel recovery: 0.24 ugequiv
[3]
  Radiolabel recovery: 16%
[4]
  Radiolabel recovery: 61%
[5]
  Radiolabel recovery: 77.2%
Rattus norvegicus [6]
  Radiolabel recovery: 1.1%
[7]
  Radiolabel recovery: 84.1%
[8]
  Radiolabel recovery: 0.3 ugequiv
Blood
  Radiolabel recovery: 0.84 ugequiv
Liver [9]
  Radiolabel recovery: 10.7 ugequiv
Lung
  Radiolabel recovery: 20.7 ugequiv
Pancreas
  Radiolabel recovery: 11.1 ugequiv
[10]
  Radiolabel recovery: 3.33 ugequiv
Spinal cord
  Radiolabel recovery: 0.35 ugequiv
[11]
  Radiolabel recovery: 4.94 ugequiv
Zone of skin [12]
  Radiolabel recovery: 0.58 ugequiv
[13]
  Radiolabel recovery: 1.18 ugequiv
[14]
  Radiolabel recovery: 3.22 ugequiv
Small intestine [15]
  Radiolabel recovery: 0.07 ugequiv
Adrenal
  Radiolabel recovery: 0.74 ugequiv
Kidney [16]
  Radiolabel recovery: 0.09 ugequiv
Zone of skin [17]
  Radiolabel recovery: 3.39 ugequiv
Small intestine [18]
  Radiolabel recovery: 1.55 ugequiv
Liver [19]
  Radiolabel recovery: 0.24 ugequiv
[20]
  Radiolabel recovery: 2.65 ugequiv
Spleen
  Radiolabel recovery: 16.24 ugequiv
Brain
  Radiolabel recovery: 0.07 ugequiv
Kidney [21]
  Radiolabel recovery: 4.79 ugequiv
[22]
  Radiolabel recovery: 124.52 ugequiv
